Reference: ChEMBL document CHEMBL2407075, “Sulphonamido-quinoxalines: search for anticancer agent” (Eur J Med Chem, 2013)

How the values were obtained:
Format in all cases: functional
NCI-H23 = experiment: Growth inhibition of human NCI-H23 cells assessed as cell growth at 10^-5 M after 48 hrs by sulforhodamine B assay; conditions: NCI-H23, 48 h, read-out: Activity
NCI-H322M = experiment: Growth inhibition of human NCI-H322M cells assessed as cell growth at 10^-7 M after 48 hrs by sulforhodamine B assay; conditions: read-out: Activity
PC-3 = experiment: Growth inhibition of human PC3 cells assessed as cell growth at 10^-6 M after 48 hrs by sulforhodamine B assay; conditions: PC-3, 48 h, read-out: Activity
MDA-MB-435 [1] = experiment: Growth inhibition of human MDA-MB-435 cells assessed as cell growth at 10^-4 M after 48 hrs by sulforhodamine B assay; conditions: MDA-MB-435, 48 h, read-out: Activity
A498 = experiment: Growth inhibition of human A498 cells assessed as cell growth at 10^-5 M after 48 hrs by sulforhodamine B assay; conditions: A498, 48 h, read-out: Activity
Summary of the method: (§1)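 Five-dose NCI-60 run (0.01, 0.1, 1, 10 and 100 µM, as 10-fold dilutions from a DMSO stock made at 400× the top final level). Cells were grown in RPMI 1640 with 5% FBS and 2 mM glutamine and plated for 24 h. They were then exposed for 48 h at 37 °C and 5% CO2. TCA fixation was followed by SRB staining with A515 read-out. Percent growth was taken relative to time-zero and control plates.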

TK-10 = experiment: Growth inhibition of human TK10 cells assessed as cell growth at 10^-8 M after 48 hrs by sulforhodamine B assay; conditions: TK-10, 48 h, read-out: Activity
UACC-62 = experiment: Growth inhibition of human UACC62 cells assessed as cell growth at 10^-4 M after 48 hrs by sulforhodamine B assay; conditions: UACC-62, 48 h, read-out: Activity
KM12 [2] = experiment: Growth inhibition of human KM12 cells assessed as cell growth at 10^-7 M after 48 hrs by sulforhodamine B assay; conditions: KM12, 48 h, read-out: Activity
HL-60(TB) = experiment: Growth inhibition of human HL-60(TB) cells assessed as cell growth at 10^-4 M after 48 hrs by sulforhodamine B assay; conditions: HL-60, 48 h, read-out: Activity
Summary of the method: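 HL-60(TB) suspension cells were treated 48 h at 37 °C within the five-dose series (0.01–100 µM), fixed with 16% final TCA and SRB-stained, read at 515 nm. Percentage growth at each concentration = (Ti−Tz)/(C−Tz)×100, or (Ti−Tz)/Tz×100 when Ti<Tz, with time-zero (Tz) and untreated control (C) plates.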

SN12C = experiment: Growth inhibition of human SN12C cells assessed as cell growth at 10^-4 M after 48 hrs by sulforhodamine B assay; conditions: read-out: Activity
NCI-H522 = experiment: Growth inhibition of human NCI-H522 cells after 48 hrs by sulforhodamine B assay; conditions: NCI-H522, 48 h; for CC50: read-out: LC50 (the source's name)
Summary of the method: (§2)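 Adherent cells in RPMI 1640 with 5% FBS and 2 mM L-glutamine were plated at 5000–40,000 cells/well and grown 24 h. Five concentrations (0.01–100 µM, DMSO stock) were added for 48 h at 37 °C. Cells were fixed with cold TCA (10% final) and stained with SRB, read at 515 nm. GI50 came from log concentration–growth curves against time-zero and control plates.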

KM12 [3] = experiment: Growth inhibition of human KM12 cells assessed as cell growth at 10^-5 M after 48 hrs by sulforhodamine B assay; conditions: KM12, 48 h, read-out: Activity
OVCAR-8 = experiment: Growth inhibition of human OVCAR8 cells assessed as cell growth at 10^-8 M after 48 hrs by sulforhodamine B assay; conditions: OVCAR-8, 48 h, read-out: Activity
BT-549 = experiment: Growth inhibition of human BT549 cells after 48 hrs by sulforhodamine B assay; conditions: BT-549, 48 h; for CC50: read-out: LC50 (the source's name); summary of the method: as §2
UO-31 [4] = experiment: Growth inhibition of human UO31 cells assessed as cell growth at 10^-5 M after 48 hrs by sulforhodamine B assay; conditions: UO-31, 48 h, read-out: Activity
COLO 205 = experiment: Growth inhibition of human COLO205 cells assessed as cell growth at 10^-4 M after 48 hrs by sulforhodamine B assay; conditions: COLO 205, 48 h, read-out: Activity; summary of the method: as §1
MDA-MB-435 [5] = experiment: Growth inhibition of human MDA-MB-435 cells assessed as cell growth at 10^-5 M after 48 hrs by sulforhodamine B assay; conditions: MDA-MB-435, 48 h, read-out: Activity
MCF7 [6] = experiment: Growth inhibition of human MCF7 cells assessed as cell growth at 10^-4 M after 48 hrs by sulforhodamine B assay; conditions: MCF7, 48 h, read-out: Activity
ACHN = experiment: Growth inhibition of human ACHN cells assessed as cell growth at 10^-7 M after 48 hrs by sulforhodamine B assay; conditions: read-out: Activity; summary of the method: as §1
[7] = Growth inhibition of human NCI-ADR-RES cells assessed as cell growth at 10^-4 M after 48 hrs by sulforhodamine B assay; conditions: read-out: Activity
SF-268 = experiment: Growth inhibition of human SF268 cells assessed as cell growth at 10^-6 M after 48 hrs by sulforhodamine B assay; conditions: SF-268, 48 h, read-out: Activity
UO-31 [8] = experiment: Growth inhibition of human UO31 cells assessed as cell growth at 10^-7 M after 48 hrs by sulforhodamine B assay; conditions: UO-31, 48 h, read-out: Activity
OVCAR-3 = experiment: Growth inhibition of human OVCAR3 cells assessed as cell growth at 10^-5 M after 48 hrs by sulforhodamine B assay; conditions: OVCAR-3, 48 h, read-out: Activity
A549 [9] = experiment: Growth inhibition of human A549/ATCC cells assessed as cell growth at 10^-8 M after 48 hrs by sulforhodamine B assay; conditions: A549, 48 h, read-out: Activity; summary of the method: as §1
U-251 = experiment: Growth inhibition of human U251 cells assessed as cell growth at 10^-4 M after 48 hrs by sulforhodamine B assay; conditions: U-251, 48 h, read-out: Activity
SK-OV-3 = experiment: Growth inhibition of human SKOV3 cells assessed as cell growth at 10^-7 M after 48 hrs by sulforhodamine B assay; conditions: SK-OV-3, 48 h, read-out: Activity
KM12 [10] = experiment: Growth inhibition of human KM12 cells assessed as cell growth at 10^-6 M after 48 hrs by sulforhodamine B assay; conditions: KM12, 48 h, read-out: Activity
786-0 = experiment: Growth inhibition of human 786-0 cells assessed as cell growth at 10^-5 M after 48 hrs by sulforhodamine B assay; conditions: 786-0, 48 h, read-out: Activity; summary of the method: as §1
A549 [11] = experiment: Growth inhibition of human A549/ATCC cells after 48 hrs by sulforhodamine B assay; conditions: A549, 48 h; for CC50: read-out: LC50 (the source's name); summary of the method: as §2
[12] = Growth inhibition of human NCI-ADR-RES cells assessed as cell growth at 10^-6 M after 48 hrs by sulforhodamine B assay; conditions: read-out: Activity
MCF7 [13] = experiment: Growth inhibition of human MCF7 cells assessed as cell growth at 10^-6 M after 48 hrs by sulforhodamine B assay; conditions: MCF7, 48 h, read-out: Activity

Row | SMILES | growth at 10 µM (NCI-H23) | growth at 0.1 µM (NCI-H322M) | growth at 1 µM (PC-3) | growth at 100 µM (MDA-MB-435 [1]) | growth at 10 µM (A498) | growth at 0.01 µM (TK-10) | growth at 100 µM (UACC-62) | growth at 0.1 µM (KM12 [2]) | growth at 100 µM (HL-60(TB)) | growth at 100 µM (SN12C) | CC50 (NCI-H522) | growth at 10 µM (KM12 [3]) | growth at 0.01 µM (OVCAR-8) | CC50 (BT-549) | growth at 10 µM (UO-31 [4]) | growth at 100 µM (COLO 205) | growth at 10 µM (MDA-MB-435 [5]) | growth at 100 µM (MCF7 [6]) | growth at 0.1 µM (ACHN) | growth at 100 µM [7] | other results
1 | O=S(=O)(Nc1ccc(Cl)cc1)c1ccc2nc(-c3ccccc3)c(-c3ccccc3)nc2c1 | 4% | 98% | 63% | 76% | -5% | 90% | 62% | 94% | 45% | 78% | > 100 µM | 5% | 96% | > 100 µM | 6% | 73% | -25% | 76% | 95% | 69% | growth at 1 µM (SF-268): 93%; growth at 0.1 µM (UO-31 [8]): 89%; growth at 10 µM (OVCAR-3): -41%; growth at 0.01 µM (A549 [9]): 94%; growth at 100 µM (U-251): 75%; growth at 0.1 µM (SK-OV-3): 99%; growth at 1 µM (KM12 [10]): 102%; growth at 10 µM (786-0): -45%; TGI (A549 [11]): > 100 µM; CC50 (A549 [11]): > 100 µM; growth at 1 µM [12]: 89%; growth at 1 µM (MCF7 [13]): 93%
2 | O=S(=O)(Nc1ccccn1)c1ccc2nc(-c3ccccc3)c(-c3ccccc3)nc2c1 | 4% | 102% | 60% | 76% | -8% | 92% | 64% | 99% | 29% | 64% | > 100 µM | 6% | 100% | > 100 µM | -5% | 57% | -25% | 40% | 98% | 58% | GI50 (NCI-H522): 1.6 µM; GI50 (BT-549): 1.58 µM; growth at 1 µM (SF-268): 99%; growth at 0.1 µM (UO-31 [8]): 88%; growth at 10 µM (OVCAR-3): -32%; growth at 0.01 µM (A549 [9]): 95%; growth at 100 µM (U-251): 47%; growth at 0.1 µM (SK-OV-3): 98%; growth at 1 µM (KM12 [10]): 99%; growth at 10 µM (786-0): -30%; TGI (A549 [11]): > 100 µM; CC50 (A549 [11]): > 100 µM; growth at 1 µM [12]: 84%; growth at 1 µM (MCF7 [13]): 87%
